Experimental data as given in ChEMBL document CHEMBL4513216, “Probing the Open Global Health Chemical Diversity Library for Multistage-Active Starting Points for Next-Generation Antimalarials” (ACS Infect Dis, 2020).

Experiment: Toxicity liver stage against HepG2, at 10uM
Format: cell-based
Design: test concentration 10 uM, cell line HepG2-A16-CD81EGFP
Conditions: human, HepG2-A16-CD81EGFP cells; read-out: INHIBITION
Outline: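 Uninfected HepG2-A16-CD81EGFP cells, 3 × 10^3 per well, 1536-well, plated on prespotted compound at 10 μM final, parasite-free screening media added to match infected plates; puromycin 10 μM positive, DMSO 0.5% negative; run in parallel with 48 h PbLuc assay at 37 °C, 5% CO2; viability by CellTiter-Glo luminescence, normalized to controls.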

Row | SMILES | cytotoxicity at 10 µM [%]
1 | COC(=O)c1cnn(-c2cc(Oc3cccc(C)c3)ncn2)c1N | 34.1
2 | COc1ccc2cc(NC(=O)CCNc3nc(C)cc(C)n3)cnc2c1 | -48.9
3 | Cc1cnc2c(c1NCc1ccc3c(c1)OCO3)c(=O)n(C)c(=O)n2C | 16.7
4 | CC(=O)Nc1cc(C2CC2)nn1-c1nc(C)c(C)c(=O)[nH]1 | -1.39
5 | Cc1csc(CN2CC[C@H]3C[C@@H](c4nnc(C)[nH]4)O[C@@H]3C2)n1 | 1.56
6 | O=C1CO[C@@H]2CN(C3CCOCC3)C[C@H]2N1Cc1ccncc1 | -151
7 | CO[C@@H]1CO[C@@]2(CCN(C(=O)COc3ccccc3C)C2)C1 | 9.95
8 | CCC(CO)NCc1ccc(-c2ccccc2F)o1 (configuration not stated) | -2.49
9 | CCOC(=O)CN1CCC2(CC1)CC(=O)c1ccc(OC)cc1O2 | 6.2
10 | CCS(=O)(=O)N1CCc2ccc(NC(=O)Nc3ccc(F)cc3F)cc21 | 51.2
11 | O=C(O)c1cccc2c(Br)cccc12 | 3.38
12 | CC(Cn1cc(Br)cn1)C(=O)Nc1ccc(C(N)=O)cc1 (configuration not stated) | -0.609
13 | COc1c(Br)c(C(=O)NC2CCCC2)nn1C | 6.44
14 | CCN1CCCC1CNCc1cc2cc(OC)ccc2[nH]c1=O (configuration not stated) | -10.2
15 | CNC(=O)c1cn[nH]c1C1(C)CCCN(Cc2ccccc2OC)C1 (configuration not stated) | 0.353
16 | NC(=O)C1(c2cnccn2)CCCN1Cc1ccncc1 (configuration not stated) | -0.446
17 | CC1CCCCN1c1nc2c(c(=O)[nH]1)CCN(Cc1ccccc1F)C2 (configuration not stated) | -4.39
18 | COc1cc(OC)c(C2Nc3cc(Cl)ccc3C3=NCCN32)cc1OC (configuration not stated) | -3.14
19 | COCc1cccc(CNc2cnn(C(C)(C)C)c(=O)c2Cl)c1 | 59.2
20 | CCc1nnc2n1CCN(c1nc(C)cc(N(C)C)n1)C2 | -5.89
21 | CC(C)(C)Oc1ccncc1NCc1cscn1 | 15.7
22 | CC(=O)NC1CCN(C(=O)Nc2ccc(SC(F)F)cc2)CC1 | -6.91
23 | CC(C)n1nccc1NC(=O)NCCc1nc2ccc(F)cc2n1C | -7.85

Row | SMILES | cytotoxicity at 10 µM [%]
24 | O=C(c1nc(N2CCCC2)ncc1Cl)N1CCN(Cc2ccsc2)CC1 | -56
25 | COc1ccccc1NC(=O)CC(C)NCCc1sc(C)nc1C (configuration not stated) | 4.82
26 | Cc1nc(-c2nnc[nH]2)sc1C(=O)N1CCCC1c1ccsc1 (configuration not stated) | -3.34
27 | CC(c1ccco1)N(C(=O)NCc1ccon1)C1CC1 (configuration not stated) | 0.805
28 | CCn1ccnc1CN1CCCC1C(=O)Nc1nccs1 (configuration not stated) | -6.7
29 | CCNC(=O)NC(=O)C(C)N(C)CCOc1ccccc1C (configuration not stated) | 3.45
30 | C=C(C)Cn1nnc(C2(NC(=O)c3ccccc3)CCCC2)n1 | 7.09
31 | Cc1cccc(NC(=O)C2CCCN2C(=O)c2ccco2)c1C (configuration not stated) | -2.59
32 | CC(c1cccnc1)N(C)Cc1ccccn1 (configuration not stated) | 0.423
33 | CC(C)(C)n1ncc2c1CCCC2NCc1ccc2ncccc2c1 (configuration not stated) | 7.74
34 | NCC(c1ccc(Cl)cc1)N1CCc2sccc2C1 (configuration not stated) | 6.33
35 | COc1ccc(CN(C)C(=O)Cc2c(C)nn(C)c2C)cc1F | 17
36 | CS(=O)(=O)NCCCNc1ccc(C(F)(F)F)cc1C#N | -2.18
37 | CCCNC(=O)CCNC(=O)N1CCc2c(F)ccc(F)c2C1 | -9.91
38 | O=S(=O)(N1CCCCCC1)N1CCN(Cc2ccc(F)cc2Br)CC1 | -132
39 | NC(=O)Nc1cccc(C(=O)N(Cc2ccncc2)C2CC2)c1 | -2.34
40 | Cc1noc(C)c1CCC(=O)Nc1ccn(C)n1 | -2.4
41 | O=C(NCC1CCN(CCc2ccccc2)C1)c1cc(Cl)c[nH]1 (configuration not stated) | 10
42 | CCN(C(=O)Nc1nccs1)C(C)c1cccc(O)c1 (configuration not stated) | -2.11
43 | CCOc1cc(CNC(=O)c2cnn(CC)c2C(F)(F)F)ccn1 | 16.8
44 | Cc1nn(C)cc1C(C)Nc1ncc(C(N)=O)cc1Cl (configuration not stated) | 3.68
45 | Cc1c(C(=O)NCCC(=O)N2CCCC2)cccc1-c1ccccn1 | 1.39
46 | O=C(NCc1ccc(Cl)s1)c1ccc(N2CCOC2=O)cc1 | 21.1

Row | SMILES | cytotoxicity at 10 µM [%]
47 | COc1c(C)cnc(CN(C)C2CCCCC2)c1C | 20.5
48 | CC(C)NC(=O)CNC(=O)C12CCC(=O)N1c1cc(Cl)ccc1S2 (configuration not stated) | 11.7
49 | O=C(NS(=O)(=O)Cc1ccon1)c1ccsc1 | -14.2
50 | COCCCNC(=O)C(C)(C)N(C)C1CCCC1 | -51.3
51 | c1ccc(-c2cc(CN3CCC(c4ccn[nH]4)CC3)on2)cc1 | 7.98
52 | Clc1ccc2oc(C3CCN(Cc4cccnc4)CC3)nc2c1 | 9.82
53 | c1csc(CN2CC[C@H]3O[C@@H](COCC4CC4)CC[C@H]32)c1 | -74.8
54 | COCCN1CCn2cc(CN(C)Cc3ccco3)nc2C1 | -74.9
55 | c1cnc(N2CCOCC3(CCCN(c4nncs4)C3)C2)cn1 (configuration not stated) | 3.92
56 | Cc1ncc(-c2ccnc(SCCN(C)C)n2)c(-c2ccco2)n1 | -7.25
57 | CC(C)(O)CCc1ccc(C(=O)N2Cc3cnn(CCO)c3C2)cc1 | 2.69
58 | CCC(CO)N(Cc1cccs1)C(=O)Cc1ccc(O)cc1 (configuration not stated) | 6.57
59 | O=C1CCC(C(=O)N2CCOC(Cc3ccccc3Cl)C2)=NN1 (configuration not stated) | -0.108
60 | O=C(CN1CCOc2ccccc2C1)N1Cc2cnn(CCO)c2C1 | -3.24
61 | Cn1ncc2c(NCCOCc3ccccc3)nc(C3CCCC3)nc21 | 9.67
62 | CC(C)Oc1cccc(F)c1C(C(=O)O)N(C)Cc1ccon1 (configuration not stated) | -33.5
63 | COc1ccc(OC2CCN(C(=O)c3ccc(C(C)=O)s3)CC2)cc1 | 3.58
64 | Cc1ccsc1-c1cccc(-c2ccn(CC3CCNC3)n2)c1 (configuration not stated) | -0.288
65 | O=C1NCC2(CCN(C(=O)c3ccc4c(c3)CCCO4)CC2)O1 | -5.8
66 | Cc1nc(-c2cccnc2)ncc1C(=O)N1CCC(C(C)N(C)C)CC1 (configuration not stated) | -1.8
67 | CCNc1ccnc(NC2CCN(S(C)(=O)=O)CC2)n1 | -5.16
68 | CC(=O)N1CCN(C(=O)Nc2ccccc2Cl)[C@H]2CS(=O)(=O)C[C@H]21 | -0.166
69 | CCNC(=O)c1cn2cc(-c3ccccc3Cl)n(CC3CC3)c(=O)c2n1 | 4.63

Row | SMILES | cytotoxicity at 10 µM [%]
70 | COc1nc2ccn(CCc3cnccn3)c(=O)c2cc1C#N | 54.1
71 | Cc1csc(N2CCCN(C3Cc4ccccc4C3)CC2)n1 | 10.3
72 | COCCn1ccnc1CN(Cc1ccccn1)Cc1sccc1C | 2.16
73 | CN(C)C(=O)c1cc2c(s1)CCN(C(=O)CCCN1CCCCC1)C2 | -41.4
74 | COc1cc(-c2cc(-c3ccn(C)c3)nc(N)c2C#N)cc(OC)c1O | -7.77
75 | O=C1CC2(CCN(Cc3ccoc3)CC2)CN1Cc1cc(F)cc(F)c1 | 12.2
76 | Cc1ccc(CN2CC3(CCNCC3)CCC2=O)c(F)c1F | 4.95
77 | Cc1ccccc1OCC1CCCN(c2cc(N)nc(N)n2)C1 (configuration not stated) | 29
78 | CSc1nnc(CC2CCN(C(=O)COc3cccnc3)CC2)n1C | -45.9
79 | COc1coc(CN2CCCC(CCc3ccc(F)cc3)C2)cc1=O (configuration not stated) | 2.16
80 | O=C1CC(c2ccsc2)c2snc(C(=O)O)c2N1 (configuration not stated) | -0.772
81 | Cc1cc(=O)c2cc(F)ccc2n1CC(=O)O | 0.753
82 | Cc1ccc2c(c1)SCC(=O)N2CC(=O)N1CCC[C@H]1c1nc(C)no1 | 7.95
83 | O=C(c1ccnc(N2CCOC(c3ccc(Cl)cc3)C2)c1)N1CCCC1 (configuration not stated) | -1.8
84 | CN(Cc1cccc(O)c1)CC1CCCN(CCc2ccc(Cl)cc2)C1 (configuration not stated) | 6.22
85 | Cc1cn(Cc2ccc(F)c(F)c2)nc1N | -13.5
86 | Clc1ccccc1CCN1CCN(c2ccc3nncn3n2)CC1 | 1.78
87 | Cc1csc(N2CCN(CC(=O)Nc3ccncc3)CC2C)n1 (configuration not stated) | 29.3
88 | CSCCc1ccc(NC(=O)NCc2ccnc(N(C)C)c2)cc1 | 0.661
89 | Cn1cnc2c1CCN(Cc1csc(-c3ccccc3F)n1)C2 | -4.25
90 | Cc1ncsc1C(=O)NCc1ccnc(OCC(F)(F)F)c1 | -1.37
91 | CN(C)CC1CN(Cc2coc(-c3ccc(Cl)cc3)n2)CCO1 (configuration not stated) | 0.35
92 | CCc1cccc(N2CCC(NC(=O)c3ccoc3C)CC2)c1 | -10.8

Row | SMILES | cytotoxicity at 10 µM [%]
93 | c1ccc(-c2noc(CN3CCc4cncnc4C3)n2)nc1 | -2.97
94 | CSc1sc(NC(=O)Cc2c(C)nc(C)[nH]c2=O)nc1C | -1.29
95 | O=C(NCCC(=O)N1CCCc2ccccc21)c1c(O)cc(F)cc1F | 1.35
96 | CCCC(=O)N(CCCN1CCOCC1)c1nc2c(Cl)cccc2s1 | -12.8
97 | CC(C)Nc1nc(-c2ccccc2)nc2c1CCN(C(=O)C1CC1)CC2 | -108
98 | Cc1cnc(N2CCC3(CC2)CC3CN(C)Cc2cccnc2)nc1 (configuration not stated) | -0.37
99 | COCC1CC2(CCN(Cc3nccs3)CC2)CN1Cc1ccccn1 (configuration not stated) | -98.4
100 | CN(Cc1ccncc1)C1COC2(CCN(Cc3nccn3C)CC2)C1 (configuration not stated) | -98.7
101 | CCn1cc2c(n1)CN(Cc1ccc(F)cc1)CC2COCC1CC1 (configuration not stated) | -69
102 | CC(C)NC1CCc2c(ccc(=O)n2CCN2CCOCC2)C1 (configuration not stated) | 7.64
103 | Cc1ccc(CN2CC3(CCN(C(=O)c4cccnc4)C3)C2)o1 | -79.6
104 | O=C([C@H]1COC[C@H]2CN(C3CCCC3)C[C@H]21)N1CCCO1 | 2.14
105 | CCCS(=O)(=O)N1CCC2(CC1)CC(N1CCCC1)c1ccccc12 (configuration not stated) | -0.664
106 | c1ccc(O[C@H]2CO[C@@]3(CCN(Cc4ccc5c(c4)OCO5)C3)C2)nc1 | -76.4
107 | Cn1ccnc1C(=O)N1CCC2(CCN2c2ncccn2)C1 (configuration not stated) | -0.736
108 | Cc1ccc(CN2Cc3nnn(C)c3C(COCC3CC3)C2)s1 (configuration not stated) | 4.27
109 | N#Cc1ccc(N2CCC3(CC2)CC(N2CCOCC2)CO3)cc1 (configuration not stated) | 19
110 | Fc1cccc(N2CCCC3(CN(Cc4cccnc4)CCO3)C2)c1 (configuration not stated) | -78.2
111 | COc1ccc(CN2C[C@H]3CC[C@@H](C2)N(Cc2snnc2C)C3)cc1 | -21.7
112 | CN1[C@@H]2CC[C@H]1CN(c1nc(-c3ccncc3)nc3c1cnn3C)CC2 | 38.7
